# Compound activity: PubChem, The Scripps Research Institute Molecular Screening Center
# Most compounds without a hit are left out; they make up all but 3.1% or so of the library.
# OX1R antag-1 = antagonists of human orexin 1 receptor (OX1R) | Orexin/Hypocretin receptor type 1 (Homo sapiens), O43613 | OX1R-expressing cells, FRET antagonist read-out | inhibition, % at 6.6 µM | 330,000 compounds, 1.8% hits | AID 485270, 2010; in the data active = inhibition mostly above about 38%, no sharp cut-off; inactive = mostly below about 40%
# GPR7 antag = GPR7 receptor antagonists, primary screen, cell-based, fluorescence, single concentration; Neuropeptides B/W receptor type 1 (Homo sapiens), P48145; GPR7-expressing cells, fluorescence antagonist assay; inhibition, % at 4.4 µM; 290,000 compounds, 1.1% hits; AID 1861, 2009; in the data active = inhibition above about 16%, passing the limit was not always enough;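 also: cells stimulated with the agonist NPW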
# Target sequence (P48145 whole entry, looked up): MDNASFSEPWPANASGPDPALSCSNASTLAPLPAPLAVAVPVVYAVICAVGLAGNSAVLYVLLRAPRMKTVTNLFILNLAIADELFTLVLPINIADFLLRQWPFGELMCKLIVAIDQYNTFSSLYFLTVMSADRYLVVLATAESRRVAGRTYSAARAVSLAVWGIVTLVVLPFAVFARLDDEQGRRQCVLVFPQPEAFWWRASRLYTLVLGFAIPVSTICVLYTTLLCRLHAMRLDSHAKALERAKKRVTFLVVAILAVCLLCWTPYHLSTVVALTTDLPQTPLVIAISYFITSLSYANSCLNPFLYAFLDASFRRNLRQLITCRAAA
# OX1R antag-2 = OX1R (HCRTR1) antagonists, primary screen, fluorescence, CHO/OX1R cells, Fluo-8 calcium, orexin A; 330,000 compounds, 0.43% hits; AID 434989, 2010; inhibition, % at 5 µM; Fluo-8 calcium fluorescence; Orexin/Hypocretin receptor type 1 (Homo sapiens), O43613;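 active = inhibition above its plate's threshold, mean inhibition of all tested compounds on the plate plus 3 SD, cut at about 37% in these data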
# GalR3 antag = GalR3 antagonists in HEK293 cells, primary screen, cell-based, fluorescence readout | Galanin receptor type 3 (Homo sapiens), O60755 | HEK293 GalR3-CNG cAMP membrane potential fluorescence; galR3 body fused to GalR1 C-terminus | inhibition, % at 3 µM | 360,000 compounds, 0.44% hits;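 active = inhibition above the screen-wide average plus 3 SD, cut at about 13% in these data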;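 also: forskolin and galanin both at EC90 stimulate the cells; cAMP rise reported by CNG channel membrane potential dye signal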
# Target sequence (O60755 1-299 limits assumed): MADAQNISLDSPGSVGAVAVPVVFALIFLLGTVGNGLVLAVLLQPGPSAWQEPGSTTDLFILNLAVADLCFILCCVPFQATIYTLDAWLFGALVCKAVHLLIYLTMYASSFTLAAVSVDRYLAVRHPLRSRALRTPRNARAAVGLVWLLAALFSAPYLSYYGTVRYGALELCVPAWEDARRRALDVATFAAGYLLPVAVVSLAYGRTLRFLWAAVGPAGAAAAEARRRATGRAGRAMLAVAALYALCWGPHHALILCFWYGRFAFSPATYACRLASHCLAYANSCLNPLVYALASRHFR
# CHO parental Ca = ATP-evoked calcium signal inhibitors, parental CHO, primary screen, counter-screen for OX1R antagonist project, cell-based, fluorescence, Fluo-8 calcium dye | parental CHO-K1, ATP-induced calcium, Fluo-8 fluorescence | inhibition, % at 5.6 µM | 330,000 compounds, 0.63% hits | AID 463079, 2010;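 active = inhibition above that plate's mean sample inhibition plus 3 SD, cut at about 26% in these data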
#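 Test system: untransfected parental CHO cell line; also added: ATP stimulus; dosing: 5.6 µM, single dose; signal: calcium-sensitive Fluo-8 fluorescence; measure: percent inhibition of ATP-evoked calcium rise, normalized to controls; benchmarks: low control ATP plus DMSO, high control DMSO only; replication: one well per compound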
# Hits are given with their value; - = inactive; . = no result shown.
SMILES,OX1R antag-1,GPR7 antag,OX1R antag-2,GalR3 antag,CHO parental Ca
CCOc1cc(CNCCc2ccc(S(N)(=O)=O)cc2)cc(Cl)c1OCc1ccccc1,-,-,55,.,58
Cc1oc2c(c(C)nn2-c2ccccc2)c(=O)c1Cl,.,.,.,-,.
CCN(CC)C(=O)C(Oc1ccc(S(=O)(=O)N2CCCC2)cc1[N+](=O)[O-])c1ccccc1 (stereo not drawn),62.5,-,-,-,-
C=CS(=O)(=O)c1ccc(Oc2ccc(S(=O)(=O)C=C)cc2)cc1,-,34.6,-,-,-
CC(=O)N1CCN(C(=O)c2ccccc2NS(=O)(=O)c2ccc(F)cc2)CC1,-,.,-,-,-
COc1ccccc1NC(=O)N(C)C[C@H]1OCc2cn(nn2)CCCC(=O)N([C@H](C)CO)C[C@@H]1C,.,.,.,-,.
Cc1[nH]c2ccc(C(=O)OC(C)C(=O)NCc3ccccc3)cc2c1C (stereo not drawn),-,.,-,-,-
O=C(Nc1ccc(Cl)cc1)N1CCCN(c2ccc(C(F)(F)F)cc2[N+](=O)[O-])CC1,-,-,57,-,-
O=C(NNC(=O)c1cccc([N+](=O)[O-])c1)c1ccncc1,46,-,-,-,-
Cc1[nH][nH]c(=O)c1C(c1ccc(-c2ccccc2C(=O)O)o1)c1c(C)[nH][nH]c1=O,50,-,-,-,-
Cc1cc[n+](CC[n+]2ccc(C)cc2)cc1,-,.,-,-,-
Cc1ccccc1OCC(=O)NCC(=O)OCC(=O)c1ccc([N+](=O)[O-])cc1,-,-,-,-,-
CCCCNc1cccc2c1S(=O)(=O)N[C@H](C)CO2,.,.,.,-,.
Cc1ccc(Nc2cc(C)nn2-c2nc(C)cc(C)n2)cc1,-,-,-,-,-
CN(C)CCCN1C(=O)c2cccc3cccc(c23)C1=O,56,-,-,-,-
CN(C)C(=O)CCC(=O)N1CCCC(N2CCN(c3cccc(C(F)(F)F)c3)CC2)C1 (stereo not drawn),-,-,-,-,-
COc1ccc(S(=O)(=O)N/N=C\c2ccc([N+](=O)[O-])o2)c(OC)c1,-,-,-,-,-
COc1ccc2cc3cc(C(=O)NCC4CCCO4)oc3nc2c1 (stereo not drawn),74,-,-,-,-
CC1(C(=O)N2CC3(CC(c4cccc([N+](=O)[O-])c4)=NO3)C[C@H]2C(=O)NCC(N)=O)CC1 (stereo partly drawn),48,-,-,-,-
O=C(OCC(=O)N1CCN(S(=O)(=O)c2ccc(Cl)cc2)CC1)c1ccc([N+](=O)[O-])o1,-,20,-,-,-
O=C(/C=C/c1ccccc1)NC(NC(=S)Nc1ccc(C(=O)O)cc1)C(Cl)(Cl)Cl (stereo not drawn),-,-,-,-,-
COc1ccc(-c2cn3cccc(C)c3n2)cc1Br,73.9,-,-,-,-
COC(=O)[C@]12C[C@H](CC(=O)NCCc3ccccc3OC)C(=O)N(Cc3ccc4c(c3)OCO4)C1=C[C@H](C(C)(C)C)O[C@@H]2C,.,.,.,-,.
Cc1ccccc1S(=O)(=O)N1[C@@H](c2ccccc2)C(C(=O)O)=CC[C@H]1c1ccc(Cl)cc1,76,.,-,-,-
O=c1c2cccc3c2c(nn1CN1CCOCC1)-c1ccccc1-3,71,-,-,.,-
SMILES,OX1R antag-1,GPR7 antag,OX1R antag-2,GalR3 antag,CHO parental Ca
C[C@H]1CN([C@@H](C)CO)C(=O)CCCn2cc(nn2)CO[C@@H]1CN(C)S(=O)(=O)c1ccccc1F,.,.,.,-,.
CC(=O)Nc1ccc2nc3c(=O)n(C)c(=O)n(C)c3nc2c1,60,-,-,-,-
O=C(Cn1ncc(N2CCOCC2)c(Cl)c1=O)c1ccc(Cl)cc1,-,-,-,-,-
N#C/C(=C/c1ccc(-c2ccc(S(N)(=O)=O)cc2)o1)c1nc2ccccc2s1,-,-,80.5,-,64.3
COc1cccc(NC(=O)Nc2ccc(C)c(Cl)c2)c1,-,-,38,-,90
COc1ccc(CNC(=O)CCNC(=O)C2CCN(S(=O)(=O)c3ccc(OC)cc3)CC2)cc1,.,.,.,-,.
NS(=O)(=O)c1ccc(NC(=O)COC(=O)c2ccc([N+](=O)[O-])s2)cc1,-,-,-,-,-
Cc1n[nH]c(C)c1N1C(=O)c2cccc3cc(Br)cc(c23)C1=O,-,-,-,-,-
COc1ccc(OC)c(NS(=O)(=O)c2ccc(Cl)nc2)c1,-,-,-,-,-
CC(=O)N(C1=C(N)C(=O)c2ccccc2C1=O)C(C)C,48,-,-,-,-
Cc1cccc(NC(=O)CNC(=O)c2cc(S(=O)(=O)N(C)C)ccc2N2CCCC2)c1C,.,.,.,-,.
OC(c1cccc(Cl)c1)c1nc(/C=C/c2ccccc2)cs1 (stereo not drawn),.,.,.,-,.
CCOc1cc(C(=O)N(C)CC(=O)Nc2cccc3ccccc23)ccc1OC,-,.,-,-,-
C[C@@H]1CC[C@]2(C(=O)O[C@@H]3O[C@H](CO)[C@@H](O)[C@H](O)[C@H]3O)CC[C@]3(C)C(=CCC4[C@@]5(C)CC[C@H](O[C@@H]6OC[C@H](O)[C@H](O[C@@H]7O[C@H](CO)[C@@H](O)[C@H](O)[C@H]7O)[C@H]6O)C(C)(C)C5CC[C@]43C)C2[C@]1(C)O (stereo partly drawn),-,.,-,-,-
Cc1ccc(S(=O)(=O)N2[C@@H](c3ccc(Cl)cc3)C(C(=O)O)=CC[C@H]2c2ccc(Cl)cc2)cc1,58,.,-,-,-
CC(=O)c1c(COC(=O)c2ccco2)nc2ccccc2[n+]1[O-],-,.,-,-,-
O=C(Nc1ccccc1C(=O)N1CCCCCC1)c1cccc([N+](=O)[O-])c1,53,-,-,-,-
N=c1n(CCN2CCCCC2)c2ccccc2n1CC(=O)c1ccc(Cl)c(Cl)c1,-,-,-,-,-
Cc1ccc2c(c1)c(C)c(C)n2CC(O)Cn1nnc2ccccc21 (stereo not drawn),63,-,-,-,-
O=S(=O)(c1ccc(C(F)(F)F)cc1)N1CCCc2nc(-c3ccc(F)cc3)ccc21,.,.,.,-,.
COc1cccc(/C=N/Nc2nnc3c(n2)[nH]c2ccccc23)c1OC,45,-,-,-,-
CC(C)(C)c1cc[n+](-c2[nH]c(=O)sc2/C=N/NC(=O)c2ccccc2[O-])cc1,57,-,-,-,-
CC1CCc2nc3ccccc3c(C(=O)OCC(=O)NC3CCS(=O)(=O)C3)c2C1 (stereo not drawn),-,-,-,-,-
Cc1cc(C)n(CCNC(=O)[C@H]2O[C@@H](n3cnc4c(N)ncnc43)[C@H](O)[C@@H]2O)n1,.,.,.,-,.
CCCCSc1nc(C)cc(SCC(=O)N/N=C/c2cccc(OC)c2O)n1,-,-,57,-,34
SMILES,OX1R antag-1,GPR7 antag,OX1R antag-2,GalR3 antag,CHO parental Ca
O=C(Nc1ccccc1F)c1ccc2snnc2c1,71.2,-,-,-,-
CCN(CC)C(=O)CN1C(=O)c2cccc3cccc(c23)C1=O,69,-,-,-,-
CCOc1ccccc1NC(=O)c1nc(S(=O)(=O)Cc2ccccc2)ncc1Cl,-,-,-,-,-
Cc1ccc(Nc2cc(C)nn2-c2nc(C)cc(=O)[nH]2)cc1,-,-,40.6,.,54.8
O=C(COC(=O)Cc1ccccc1F)NNC(=O)c1ccc([N+](=O)[O-])cc1,63,.,-,-,-
Cc1cccc(C)c1NC(=O)C(c1ccccc1)n1c(-c2ccccc2)nc2ccccc21 (stereo not drawn),.,.,.,-,.
COc1cc(NC(=O)CSCC(=O)Nc2cc(OC)cc(OC)c2)cc(OC)c1,63,-,-,.,-
